Where “and” joins values, the source holds several entries; their conditions need not be identical. Equal entries are not always repeated.
System: HEK-293T
Assay: Multiplex assay against HEK293T
Assay type: toxicity, cell-based
Conditions: human
Procedure, shortened: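 At seeding, live cells were stained with Hoechst33342, BioTracker Green Microtubule Cytoskeleton Dye, MitoTracker Red and Annexin V Alexa Fluor 680. After compound addition they were imaged on a CQ1 microscope at 37°C and 5% CO2, and CellPathfinder machine-learning gating sorted them into Hoechst high-intensity objects or normal cells, with normal cells further split into healthy, pyknosed or fragmented nuclei and pyknosed cells into mitotic or apoptotic. Tubulin, mitochondrial-mass and membrane-permeability phenotypes are given as per cents of cells with healthy nuclei.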

[1] = 12 h, 1 µM, compound concentration 1 uM
[2] = 12 h, 10 µM, compound concentration 10 uM
[3] = 24 h, 1 µM, compound concentration 1 uM
[4] = 24 h, 10 µM, compound concentration 10 uM
[5] = 48 h, 1 µM, compound concentration 1 uM
[6] = 48 h, 10 µM, compound concentration 10 uM

## CN(C)Cc1cccc(NC(=C2C(=O)Nc3cc(C(N)=O)ccc32)c2ccccc2)c1
[1]
  Population Apoptotic (%): 11.04% and 8.47%
  Population Fragmented Nuclei (%): 2.49% and 2.04%
  Population Hoechst High Intensity Objects (%): 0.28% and 0%
  Population Membrane Permeable-Phenotype (%): 0.51% and 7.69%
  Population Mitochondria Different-Phenotype (%): 22.73% and 15.38%
  Population Mitotic Cells (%): 88.96% and 91.53%
  Population Normal (%): 99.72% and 100%
  Population Pyknosed Nuclei (%): 42.66% and 80.27%
  Total Cell Count: 362 and 147
[2]
  Population Apoptotic (%): 15.53% and 28.8%
  Population Fragmented Nuclei (%): 3.04% and 4.44%
  Population Healthy Nuclei (%): 56.2% and 26.11%
  Population Hoechst High Intensity Objects (%): 0.25% and 0%
  Population Membrane Permeable-Phenotype (%): 0.45% and 2.13%
  Population Mitochondria Different-Phenotype (%): 20.72% and 17.02%
  Population Mitotic Cells (%): 84.47% and 71.2%
  Population Normal (%): 99.75% and 100%
  Population Pyknosed Nuclei (%): 40.76% and 69.44%
  Population Tubulin-Different-Phenotype (%): 14.86% and 40.43%
  Total Cell Count: 396 and 180
[3]
  Population Apoptotic (%): 13.33% and 15.56%
  Population Fragmented Nuclei (%): 0.9% and 4.61%
  Population Healthy Nuclei (%): 77.6% and 36.18%
  Population Hoechst High Intensity Objects (%): 0.18% and 0.65%
  Population Membrane Permeable-Phenotype (%): 1.39% and 1.82%
  Population Mitochondria Different-Phenotype (%): 9.47% and 14.55%
  Population Mitotic Cells (%): 86.67% and 84.44%
  Population Normal (%): 99.82% and 99.35%
  Population Pyknosed Nuclei (%): 21.51% and 59.21%
  Population Tubulin-Different-Phenotype (%): 13.16% and 7.27%
[4]
  Population Apoptotic (%): 26.06% and 39.09%
  Population Fragmented Nuclei (%): 1.76% and 3.57%
  Population Healthy Nuclei (%): 66.02% and 40.31%
  Population Hoechst High Intensity Objects (%): 0.19% and 0%
  Population Membrane Permeable-Phenotype (%): 0.89% and 0%
  Population Mitochondria Different-Phenotype (%): 22.78% and 25.32%
  Population Mitotic Cells (%): 73.94% and 60.91%
  Population Normal (%): 99.81% and 100%
  Population Pyknosed Nuclei (%): 32.23% and 56.12%
  Population Tubulin-Different-Phenotype (%): 32.25% and 18.99%
  Total Cell Count: 513 and 196
[5]
  Population Apoptotic (%): 10.07% and 19.05%
  Population Fragmented Nuclei (%): 1.84% and 0.58%
  Population Healthy Nuclei (%): 85.36% and 62.57%
  Population Hoechst High Intensity Objects (%): 0%
  Population Membrane Permeable-Phenotype (%): 5.39% and 0.93%
  Population Mitochondria Different-Phenotype (%): 17.15% and 29.91%
  Population Mitotic Cells (%): 89.93% and 80.95%
  Population Normal (%): 100%
  Population Pyknosed Nuclei (%): 12.8% and 36.84%
[6]
  Population Apoptotic (%): 19.7% and 35.71%
  Population Fragmented Nuclei (%): 2.75% and 2.37%
  Population Healthy Nuclei (%): 80.73% and 58.89%
  Population Hoechst High Intensity Objects (%): 0.12% and 0.39%
  Population Membrane Permeable-Phenotype (%): 4.19% and 2.01%
  Population Mitochondria Different-Phenotype (%): 43.1% and 38.26%
  Population Mitotic Cells (%): 80.3% and 64.29%
  Population Normal (%): 99.88% and 99.61%
  Population Pyknosed Nuclei (%): 16.52% and 38.74%

## COCCNc1cc(NC(=O)N2CCCc3cc(CN4CCOCC4=O)c(C=O)nc32)ncc1C#N
[1]
  Population Apoptotic (%): 8.39% and 10.83%
  Population Fragmented Nuclei (%): 1.89% and 2%
  Population Hoechst High Intensity Objects (%): 0% and 0.66%
  Population Membrane Permeable-Phenotype (%): 0.45% and 0%
  Population Mitochondria Different-Phenotype (%): 40% and 29.63%
  Population Mitotic Cells (%): 91.61% and 89.17%
  Population Normal (%): 100% and 99.34%
  Population Pyknosed Nuclei (%): 38.65% and 80%
  Total Cell Count: 370 and 151
[2]
  Population Apoptotic (%): 13.28% and 9.24%
  Population Fragmented Nuclei (%): 3.21% and 5.33%
  Population Hoechst High Intensity Objects (%): 0.71% and 0%
  Population Membrane Permeable-Phenotype (%): 0.7% and 4.35%
  Population Mitochondria Different-Phenotype (%): 34.27% and 17.39%
  Population Mitotic Cells (%): 86.72% and 90.76%
  Population Normal (%): 99.29% and 100%
  Population Pyknosed Nuclei (%): 45.71% and 79.33%
  Population Tubulin-Different-Phenotype (%): 22.38% and 30.43%
  Total Cell Count: 282 and 150
[3]
  Population Apoptotic (%): 12.59% and 11.28%
  Population Fragmented Nuclei (%): 1.33% and 4.05%
  Population Hoechst High Intensity Objects (%): 0%
  Population Membrane Permeable-Phenotype (%): 1.6% and 0%
  Population Mitochondria Different-Phenotype (%): 19.15% and 9.09%
  Population Mitotic Cells (%): 87.41% and 88.72%
  Population Normal (%): 100%
  Population Pyknosed Nuclei (%): 27.19% and 76.88%
[4]
  Population Apoptotic (%): 27.05% and 20.97%
  Population Fragmented Nuclei (%): 2.91% and 3.95%
  Population Healthy Nuclei (%): 67.48% and 25.99%
  Population Hoechst High Intensity Objects (%): 0.24% and 0%
  Population Membrane Permeable-Phenotype (%): 1.44% and 0%
  Population Mitochondria Different-Phenotype (%): 24.82% and 19.57%
  Population Mitotic Cells (%): 72.95% and 79.03%
  Population Normal (%): 99.76% and 100%
  Population Pyknosed Nuclei (%): 29.61% and 70.06%
  Population Tubulin-Different-Phenotype (%): 39.21% and 21.74%
  Total Cell Count: 413 and 177
[5]
  Population Apoptotic (%): 7.19% and 11.39%
  Population Fragmented Nuclei (%): 2.68% and 2.4%
  Population Healthy Nuclei (%): 85.58% and 59.62%
  Population Hoechst High Intensity Objects (%): 0%
  Population Membrane Permeable-Phenotype (%): 6% and 3.23%
  Population Mitochondria Different-Phenotype (%): 14.96% and 30.65%
  Population Mitotic Cells (%): 92.81% and 88.61%
  Population Normal (%): 100%
[6]
  Population Apoptotic (%): 11.67% and 18.75%
  Population Fragmented Nuclei (%): 2.84% and 5.15%
  Population Healthy Nuclei (%): 81.65% and 53.65%
  Population Hoechst High Intensity Objects (%): 0%
  Population Membrane Permeable-Phenotype (%): 4.91% and 4%
  Population Mitochondria Different-Phenotype (%): 35.13% and 34.4%
  Population Mitotic Cells (%): 88.33% and 81.25%
  Population Normal (%): 100%
  Population Pyknosed Nuclei (%): 15.5% and 41.2%

## O=C1[C@H](Cc2ccc(O)cc2)N2C(=O)CCN(C(=O)NCc3ccccc3)[C@H]2CN1Cc1cccc2ccccc12
[1]
  Population Apoptotic (%): 44% and 46%
  Population Fragmented Nuclei (%): 6% and 7%
  Population Healthy Nuclei (%): 80% and 78%
  Population Hoechst High Intensity Objects (%): 6% and 8%
  Population Membrane Permeable-Phenotype (%): 0%
  Population Mitochondria Different-Phenotype (%): 54% and 68%
  Population Mitotic Cells (%): 55% and 53%
  Population Normal (%): 93% and 91%
  Population Pyknosed Nuclei (%): 12% and 13%
  Population Tubulin-Different-Phenotype (%): 46% and 33%
  Total Cell Count: 374 and 259
[2]
  Population Apoptotic (%): 68% and 60%
  Population Fragmented Nuclei (%): 5%
  Population Healthy Nuclei (%): 74% and 82%
  Population Hoechst High Intensity Objects (%): 11% and 14%
  Population Membrane Permeable-Phenotype (%): 0%
  Population Mitochondria Different-Phenotype (%): 90% and 93%
  Population Mitotic Cells (%): 31% and 40%
  Population Normal (%): 88% and 85%
  Population Pyknosed Nuclei (%): 20% and 11%
  Population Tubulin-Different-Phenotype (%): 76% and 67%
  Total Cell Count: 340 and 257
[3]
  Population Apoptotic (%): 23% and 55%
  Population Fragmented Nuclei (%): 7% and 8%
  Population Healthy Nuclei (%): 80% and 77%
  Population Hoechst High Intensity Objects (%): 7% and 8%
  Population Membrane Permeable-Phenotype (%): 0%
  Population Mitochondria Different-Phenotype (%): 49% and 47%
  Population Mitotic Cells (%): 76% and 45%
  Population Normal (%): 92% and 91%
  Population Pyknosed Nuclei (%): 11% and 14%
  Population Tubulin-Different-Phenotype (%): 38% and 24%
  Total Cell Count: 470 and 305
[4]
  Population Apoptotic (%): 68% and 74%
  Population Fragmented Nuclei (%): 7% and 9%
  Population Healthy Nuclei (%): 75% and 77%
  Population Hoechst High Intensity Objects (%): 11% and 14%
  Population Membrane Permeable-Phenotype (%): 0%
  Population Mitochondria Different-Phenotype (%): 94% and 95%
  Population Mitotic Cells (%): 31% and 25%
  Population Normal (%): 88% and 85%
  Population Pyknosed Nuclei (%): 16% and 12%
  Population Tubulin-Different-Phenotype (%): 65% and 70%
  Total Cell Count: 278 and 249
[5]
  Population Apoptotic (%): 30% and 50%
  Population Fragmented Nuclei (%): 14% and 11%
  Population Healthy Nuclei (%): 78% and 81%
  Population Hoechst High Intensity Objects (%): 4% and 3%
  Population Membrane Permeable-Phenotype (%): 0%
  Population Mitochondria Different-Phenotype (%): 34% and 29%
  Population Mitotic Cells (%): 69% and 50%
  Population Normal (%): 95% and 96%
  Population Pyknosed Nuclei (%): 6% and 7%
  Population Tubulin-Different-Phenotype (%): 26% and 19%
  Total Cell Count: 730 and 472
[6]
  Population Apoptotic (%): 71% and 57%
  Population Fragmented Nuclei (%): 8% and 11%
  Population Healthy Nuclei (%): 79% and 73%
  Population Hoechst High Intensity Objects (%): 10% and 20%
  Population Membrane Permeable-Phenotype (%): 0%
  Population Mitochondria Different-Phenotype (%): 94% and 88%
  Population Mitotic Cells (%): 28% and 42%
  Population Normal (%): 89% and 79%
  Population Pyknosed Nuclei (%): 11% and 14%
  Population Tubulin-Different-Phenotype (%): 63% and 72%
  Total Cell Count: 297 and 232

Reference: ChEMBL document CHEMBL5724801, “EUbOPEN Chemogenomics Library - Multiplex” (2024)
